Test results from ChEMBL document CHEMBL1212793, “Bortezomib inhibits hepatitis B virus replication in transgenic mice” (Antimicrob Agents Chemother, 2010).
The source made the active and inactive calls. The calls are words filed in the database; no cut-off is given here.

Tests used:
Mus musculus [1] = assay: Toxicity in HBV infected 1.3.32 transgenic mouse liver assessed as hepatitis at 0.2 mg/kg, iv single dose after 24 hrs by rotine […] method; assay type: organism-based; set-up: dose 0.2 mg/kg, route intravenous; conditions: in vivo
Summary of the method: (§1)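 Male HBV 1.3.32 transgenic mice, 8–12 weeks, HBeAg-matched. Each got a single i.v. dose in saline/mannitol: 1 mg/kg examined at day 1, 2 or 6, or 0.2, 1.0 or 5.0 mg/kg examined at 24 h. Diluent-only animals served as controls. Livers from representative mice were fixed in zinc-buffered formalin, embedded in paraffin and stained with H&E for pathology.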

Hepatitis B virus [2] = conditions: Liver, 1 mg/kg
Hepatitis B virus [3] = conditions: Liver, 1 mg/kg; remark: listed apart in the source
Mus musculus [4] = assay: Toxicity in HBV infected 1.3.32 transgenic mouse liver assessed as hepatitis at 1 mg/kg, iv single dose after 1 day by rotine […] method; assay type: organism-based; set-up: dose 1 mg/kg, route intravenous; conditions: in vivo, 24 h; summary of the method: as §1
Mus musculus [5] = assay: Toxicity in HBV infected 1.3.32 transgenic mouse liver assessed as serum alanine aminotransferase level at 5 mg/kg, iv after 24 hrs; assay type: organism-based; set-up: dose 5 mg/kg, route intravenous; conditions: in vivo
Summary of the method: (§2)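 Serum ALT was read spectrophotometrically with Infinity ALT reagent against enzyme standards. Mice were HBV 1.3.32 transgenic males, 8–12 weeks, HBeAg-matched, with 3–4 per group. They received a single i.v. injection in 0.9% NaCl/mannitol: 1 mg/kg sampled at 1, 2, 3 or 6 days, or 0.2, 1 or 5 mg/kg sampled at 24 h. Controls got diluent only.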

Mus musculus [6] = assay: Toxicity in HBV infected 1.3.32 transgenic mouse liver assessed as hepatitis at 1 mg/kg, iv single dose after 2 days by rotine […] method; assay type: organism-based; set-up: dose 1 mg/kg, route intravenous; conditions: in vivo, 48 h; summary of the method: as §1
Hepatitis B virus [7] = assay: Antiviral activity against HBV infected in 1.3.32 transgenic mouse assessed as serum HBeAg level at 5 mg/kg, iv single dose after 24 hrs by ELISA; assay type: functional
Summary of the method: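 Serum HBeAg and HBsAg were measured by ELISA in HBV 1.3.32 transgenic mice (male, 8-12 wk) after one i.v. dose in 0.9% NaCl/mannitol. Values are relative to control mice given diluent. 3-4 mice per group; mean ± SEM; Student's t test.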

Hepatitis B virus [8] = conditions: 1 mg/kg
Mus musculus [9] = assay: Toxicity in 1.3.32 transgenic mouse liver assessed as serum alanine aminotransferase level at 1 mg/kg, iv after 2 days; assay type: organism-based; set-up: dose 1 mg/kg, route intravenous; conditions: in vivo, 48 h; summary of the method: as §2
Mus musculus [10] = assay: Toxicity in HBV infected 1.3.32 transgenic mouse assessed as labored breathing, hunched posture at 5 mg/kg, iv after 24 hrs; assay type: organism-based; set-up: dose 5 mg/kg, route intravenous; conditions: in vivo
Mus musculus [11] = assay: Toxicity in HBV infected 1.3.32 transgenic mouse liver assessed as hepatitis at 5 mg/kg, iv single dose after 24 hrs by rotine […] method; assay type: organism-based; set-up: dose 5 mg/kg, route intravenous; conditions: in vivo; summary of the method: as §1
Mus musculus [12] = assay: Toxicity in HBV infected 1.3.32 transgenic mouse liver assessed as hepatitis at 1 mg/kg, iv single dose after 6 days by rotine […] method; assay type: organism-based; set-up: dose 1 mg/kg, route intravenous; conditions: in vivo, 144 h; summary of the method: as §1
Hepatitis B virus [13] = conditions: 5 mg/kg
Hepatitis B virus [14] = conditions: 1 mg/kg; remark: listed apart in the source
Hepatitis B virus [15] = conditions: 1 mg/kg; remark: listed apart in the source
Mus musculus [16] = assay: Toxicity in 1.3.32 transgenic mouse assessed as serum alanine aminotransferase level liver at 1 mg/kg, iv after 6 days […]; assay type: organism-based; set-up: dose 1 mg/kg, route intravenous; conditions: in vivo, 144 h
Mus musculus [17] = assay: Toxicity in HBV infected 1.3.32 transgenic mouse assessed as stress, ruffled fur at 5 mg/kg, iv after 24 hrs; assay type: organism-based; set-up: dose 5 mg/kg, route intravenous; conditions: in vivo
Hepatitis B virus [18] = conditions: 0.2 mg/kg

For CC(C)C[C@H](NC(=O)[C@H](Cc1ccccc1)NC(=O)c1cnccn1)B(O)O [BORTEZOMIB], the Activity (Mus musculus [1]) was “Non-toxic”, the inhibition (Hepatitis B virus [2]) was “Active” and the inhibition (Hepatitis B virus [3]) was “Active”. The Activity (Mus musculus [4]) was “Non-toxic”, the Activity (Mus musculus [5]) was “Toxic” and the Activity (Mus musculus [6]) was “Non-toxic”. For the same compound, the Activity (Hepatitis B virus [7]) was 50%, the inhibition (Hepatitis B virus [8]) was “Active” and the Activity (Mus musculus [9]) was “Toxic”. The Activity (Mus musculus [10]) was “Toxic”, the Activity (Mus musculus [11]) was “Non-toxic” and the Activity (Mus musculus [12]) was “Non-toxic”. The inhibition (Hepatitis B virus [13]) was “Active”, the inhibition (Hepatitis B virus [14]) was “inactive” and the inhibition (Hepatitis B virus [15]) was “Active”. The Activity (Mus musculus [16]) was “Non-toxic”, the Activity (Mus musculus [17]) was “Toxic” and the inhibition (Hepatitis B virus [18]) was “inactive”.
